Results as given in PMC3736091 (Molecular cancer therapeutics, 2013).
Several values for one entry are separate records, joined by “and”; a condition that tells them apart may be missing. Equal values may be shown once. Marks after values point to notes of the source that are not given here.

Key:
SW620 cells = experiment: Clonogenic survival assay, SW620; format: cell-based, human; conditions: for Enhancement factor: 1 μM KU59403
Summary of the method: (§1)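 Clonogenic assay in RPMI 1640 + 10% FBS, 37°C, 5% CO2, <30 passages; HCT116-N7 stably expresses HPV16 E6. Exponentially growing cells had 16 h exposure to cytotoxic (etoposide, doxorubicin or camptothecin; etoposide 1 μM for the bar data) ± test compound 1 μM in 0.5% DMSO, then were seeded for colonies. Survival was normalised to DMSO or inhibitor-alone control. Enhancement factor = survival cytotoxic alone ÷ survival combination, per experiment; 3 independent experiments.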

HCT116-N7 cells = experiment: Clonogenic survival assay, HCT116-N7; format: cell-based, human; conditions: HCT116-N7, etoposide 1 μM + KU59403 1 μM (Figure 1D)
Summary of the method: as §1

Body weight = format: in vivo, mice; conditions: for Maximum body weight loss: SW620 xenograft studies
HCT116 cells = experiment: Clonogenic survival assay, HCT116; format: cell-based, human; conditions: HCT116, etoposide 1 μM + KU59403 1 μM (Figure 1D)
Summary of the method: as §1

[1] = target: ATM activity in HCT116 cells (Homo sapiens, UniProt Q13315); experiment: Inhibition of IR-induced ATM activity, HCT116; format: cell-based; conditions: 1 μM
HCT116-N7 xenografts = experiment: Anti-tumour efficacy, HCT116-N7 xenografts; format: in vivo, mice
[2] = test system: ATM activity in MDA-MB231 cells; experiment: Inhibition of IR-induced ATM activity, MDA-MB231; format: cell-based, human; conditions: 1 μM
[3] = Plasma and tissue concentrations in Balb/C mice; format: in vivo; conditions: 25 mg/kg i.v., female Balb/C mice, at 4 hr
Summary of the method: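 Female Balb/C mice (non-tumour-bearing) received 25 mg/kg i.v. (10 ml/kg) in equimolar phosphoric acid/saline, pH 4. At time points to 4 h, mice were bled by terminal cardiac puncture. Plasma was stored at −20 °C; brain, liver, spleen and lung were snap frozen and homogenised in PBS (1:3 w/v). Samples underwent HPLC against a plasma standard curve (0.05-10 μg/ml); tissue was quantified by method of addition. n = 3 mice per time point.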

LoVo cells = experiment: Clonogenic survival assay, LoVo; format: cell-based, human; conditions: for Enhancement factor: 1 μM KU59403
Summary of the method: as §1

human tumour cell lines = experiment: Concentration needed for in vitro chemo- and radio-sensitisation; format: cell-based
SW620 xenografts = experiment: Anti-tumour efficacy, SW620 xenografts; format: in vivo, mice
ATM [4] = target: T1, ATM (Homo sapiens, UniProt Q13315); experiment: Enzyme inhibition, purified ATM; format: biochemical
Summary of the method: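 Enzymes were isolated from HeLa cells: ATM plus DNA-PK, PI3K, ATR, PI4K and mTOR. Activity was measured across increasing test compound concentrations. IC50 was calculated from sigmoid plots of inhibitor concentration versus activity. Values are the mean of five independent experiments.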

[5] = target: ATM activity in SW620 cells (Homo sapiens, UniProt Q13315); experiment: Inhibition of cellular ATM activity, SW620; format: cell-based; conditions: 1 μM
MDA-MB-231 cells = experiment: Clonogenic survival assay, MDA-MB-231; format: cell-based, human; conditions: MDA-MB-231, etoposide 1 μM + KU59403 1 μM (Figure 1D)
Summary of the method: as §1

[6] = Plasma and tumour concentrations in SW620 tumour-bearing nude mice; format: in vivo
Summary of the method: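 Female CD-1 nude mice carried SW620 s.c. flank xenografts (1×10^7 cells) of ~650 mm³. Test compound was given at 50 mg/kg i.p. in equimolar phosphoric acid/saline, pH 4. The comparator ATM inhibitor was given at 10 mg/kg i.p. in phosphoric acid, 5% DMSO, 10% encapsin, pH 4. Dosing volume was 10 ml/kg. Plasma and tumour were sampled at 1 and 4 h and analysed by HPLC; the tumour detection limit was 0.5 μM.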

ATM [7] = target: T1, ATM; conditions: read-out: Enzyme IC50 ATM; purified enzyme; data previously reported; cited from earlier work
ATR = ATR (Homo sapiens, UniProt Q13535); conditions: read-out: Enzyme IC50 ATR; purified enzyme; data previously reported; cited from earlier work
[8] = KU59403 12.5 mg/kg 2× daily ×5 alone
[9] = KU59403 25 mg/kg daily ×5 alone
[10] = etopophos + KU59403 6 mg/kg 2× daily ×5
[11] = etopophos + KU59403 12.5 mg/kg 1× daily ×5 5 hr post
[12] = etopophos + KU59403 12.5 mg/kg 1× daily ×5 concurrent
[13] = etopophos + KU59403 12.5 mg/kg 2× daily ×5
[14] = etopophos + KU59403 25 mg/kg 2× daily ×5
[15] = irinotecan + KU59403 25 mg/kg daily ×5
[16] = etopophos 11.35 mg/kg i.p. daily ×5 + KU59403 25 mg/kg i.p. twice daily for 5 days
[17] = etopophos (equivalent to 10 mg/kg etoposide) daily ×5 alone

T1 sequence (Q13315 whole entry): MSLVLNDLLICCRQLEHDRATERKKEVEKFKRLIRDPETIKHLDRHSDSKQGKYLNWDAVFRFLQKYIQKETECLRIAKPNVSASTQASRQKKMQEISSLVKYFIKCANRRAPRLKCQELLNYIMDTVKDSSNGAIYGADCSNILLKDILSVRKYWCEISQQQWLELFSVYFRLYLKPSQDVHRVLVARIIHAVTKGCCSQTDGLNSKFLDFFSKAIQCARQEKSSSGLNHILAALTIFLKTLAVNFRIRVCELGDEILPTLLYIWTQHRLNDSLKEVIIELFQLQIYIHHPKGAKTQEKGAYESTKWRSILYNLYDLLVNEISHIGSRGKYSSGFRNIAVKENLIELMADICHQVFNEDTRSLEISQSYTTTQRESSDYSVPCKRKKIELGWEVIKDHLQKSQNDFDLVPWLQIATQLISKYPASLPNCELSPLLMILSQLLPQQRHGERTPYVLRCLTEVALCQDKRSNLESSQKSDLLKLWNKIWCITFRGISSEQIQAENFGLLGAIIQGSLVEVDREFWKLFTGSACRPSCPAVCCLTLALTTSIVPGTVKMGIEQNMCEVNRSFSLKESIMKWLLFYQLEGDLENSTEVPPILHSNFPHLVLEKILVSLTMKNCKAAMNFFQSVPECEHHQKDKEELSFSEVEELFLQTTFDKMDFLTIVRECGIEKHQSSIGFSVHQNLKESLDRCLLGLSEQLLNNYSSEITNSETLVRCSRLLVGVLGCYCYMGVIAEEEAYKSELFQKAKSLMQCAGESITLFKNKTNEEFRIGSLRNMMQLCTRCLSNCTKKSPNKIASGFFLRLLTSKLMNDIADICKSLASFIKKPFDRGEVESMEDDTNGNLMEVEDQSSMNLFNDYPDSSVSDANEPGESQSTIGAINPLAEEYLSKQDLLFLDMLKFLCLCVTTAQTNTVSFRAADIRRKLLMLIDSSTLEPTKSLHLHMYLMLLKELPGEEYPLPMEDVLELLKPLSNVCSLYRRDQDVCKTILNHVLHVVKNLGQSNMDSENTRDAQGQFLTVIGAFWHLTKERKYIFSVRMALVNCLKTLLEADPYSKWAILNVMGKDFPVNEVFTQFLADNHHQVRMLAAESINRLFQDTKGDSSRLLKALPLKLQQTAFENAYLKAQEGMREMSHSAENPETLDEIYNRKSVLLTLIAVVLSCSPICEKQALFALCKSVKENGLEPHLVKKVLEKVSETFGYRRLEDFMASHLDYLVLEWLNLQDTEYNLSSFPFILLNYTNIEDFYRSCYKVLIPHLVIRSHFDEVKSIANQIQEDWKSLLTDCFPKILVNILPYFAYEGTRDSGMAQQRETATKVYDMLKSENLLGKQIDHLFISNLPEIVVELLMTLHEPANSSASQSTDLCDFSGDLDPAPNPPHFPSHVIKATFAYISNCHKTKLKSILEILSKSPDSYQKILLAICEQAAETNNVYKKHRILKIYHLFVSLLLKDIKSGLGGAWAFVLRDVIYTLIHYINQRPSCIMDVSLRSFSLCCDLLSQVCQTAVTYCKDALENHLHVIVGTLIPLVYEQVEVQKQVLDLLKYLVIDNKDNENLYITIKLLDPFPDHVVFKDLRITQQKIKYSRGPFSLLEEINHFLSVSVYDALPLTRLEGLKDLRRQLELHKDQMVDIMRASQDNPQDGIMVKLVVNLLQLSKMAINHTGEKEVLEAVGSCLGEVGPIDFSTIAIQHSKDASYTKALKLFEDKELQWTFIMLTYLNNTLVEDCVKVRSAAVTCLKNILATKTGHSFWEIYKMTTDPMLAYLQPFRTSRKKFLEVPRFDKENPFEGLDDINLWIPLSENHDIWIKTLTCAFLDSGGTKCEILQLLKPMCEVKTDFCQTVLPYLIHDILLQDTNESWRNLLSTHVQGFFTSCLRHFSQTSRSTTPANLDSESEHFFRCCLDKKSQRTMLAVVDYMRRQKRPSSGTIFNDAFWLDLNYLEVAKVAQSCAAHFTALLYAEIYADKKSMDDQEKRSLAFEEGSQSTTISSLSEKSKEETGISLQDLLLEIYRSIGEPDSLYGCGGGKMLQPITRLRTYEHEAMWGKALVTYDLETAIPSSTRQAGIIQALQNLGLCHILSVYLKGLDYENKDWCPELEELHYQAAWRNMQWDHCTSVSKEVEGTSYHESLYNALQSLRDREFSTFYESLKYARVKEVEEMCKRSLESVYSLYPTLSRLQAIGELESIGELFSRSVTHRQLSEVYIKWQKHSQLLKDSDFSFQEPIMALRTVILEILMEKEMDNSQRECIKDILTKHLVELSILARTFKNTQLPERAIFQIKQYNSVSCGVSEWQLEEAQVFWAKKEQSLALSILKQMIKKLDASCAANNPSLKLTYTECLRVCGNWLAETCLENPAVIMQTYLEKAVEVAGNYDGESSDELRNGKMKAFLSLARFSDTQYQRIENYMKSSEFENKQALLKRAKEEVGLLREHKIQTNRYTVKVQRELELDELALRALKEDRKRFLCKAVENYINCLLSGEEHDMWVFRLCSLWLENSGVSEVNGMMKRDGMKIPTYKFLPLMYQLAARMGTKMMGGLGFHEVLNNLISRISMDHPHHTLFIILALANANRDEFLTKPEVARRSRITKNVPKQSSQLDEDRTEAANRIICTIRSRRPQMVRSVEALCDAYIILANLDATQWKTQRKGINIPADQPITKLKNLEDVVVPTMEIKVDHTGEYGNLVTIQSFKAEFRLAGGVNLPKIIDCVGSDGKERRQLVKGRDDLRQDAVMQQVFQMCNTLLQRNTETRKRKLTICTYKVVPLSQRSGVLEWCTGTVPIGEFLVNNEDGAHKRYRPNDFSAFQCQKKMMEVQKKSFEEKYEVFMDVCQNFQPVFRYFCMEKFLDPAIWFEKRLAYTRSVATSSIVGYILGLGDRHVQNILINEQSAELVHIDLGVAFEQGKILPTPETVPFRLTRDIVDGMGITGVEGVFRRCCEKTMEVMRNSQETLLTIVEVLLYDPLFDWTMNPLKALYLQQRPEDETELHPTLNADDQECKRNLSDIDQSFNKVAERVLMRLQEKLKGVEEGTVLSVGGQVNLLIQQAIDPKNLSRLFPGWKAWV
Chain of ATM activity in SW620 cells (Q13315 whole entry): as above
Chain of ATM activity in HCT116 cells (Q13315 whole entry): as above

CN1CCN(CCC(=O)Nc2ccc3c(c2)Sc2cccc(-c4cc(=O)cc(N5CCOCC5)o4)c2S3)CC1 [KU59403]
% Survival Cytotoxic + KU59403 (SW620 cells; SW620, camptothecin 10 nM + 1 μM KU59403, 16 hr): 0.71 ± 0.35 %
Enhancement factor (SW620 cells; SW620, camptothecin 10 nM): 4 and 4.3 ± 2.8
% Survival Cytotoxic + KU59403 (SW620 cells; SW620, doxorubicin 10 nM + 1 μM KU59403, 16 hr): 17 ± 0.2 %
Enhancement factor (SW620 cells; SW620, doxorubicin 10 nM): 2.9 ± 0.6
% Survival Cytotoxic + KU59403 (SW620 cells; SW620, doxorubicin 100 nM + 1 μM KU59403, 16 hr): 0.01 ± .001%
Enhancement factor (SW620 cells; SW620, doxorubicin 100 nM): 1.8 ± 0.7
% Survival Cytotoxic + KU59403 (SW620 cells; SW620, etoposide 100 nM + 1 μM KU59403, 16 hr): 35 ± 12 %
Enhancement factor (SW620 cells; SW620, etoposide 100 nM): 2.9 ± 1.5
% Survival Cytotoxic + KU59403 (SW620 cells; SW620, etoposide 1 μM + 1 μM KU59403, 16 hr): 0.41 ± 0.23 %
Enhancement of etoposide cytotoxicity (SW620 cells; SW620, etoposide 1 μM + KU59403 1 μM (Figure 1D)): 11.9 ± 4.7 fold and 12 fold
Enhancement factor (SW620 cells; SW620, etoposide 1 μM): 12 ± 7
% survival, inhibitor alone (SW620 cells; SW620 cells, KU59403 1 μM alone, 16 hr): 91± 6%
Enhancement of etoposide cytotoxicity (HCT116-N7 cells): 3.8 ± 2.5 fold
Nadir % Starting Body weight (Body weight; [8]): 100%
Nadir % Starting Body weight (Body weight; [9]): 99.7%
Maximum body weight loss (Body weight; combination of KU59403 and etopophos): 7%
Nadir % Starting Body weight (Body weight; [10]): 96.9%
Nadir % Starting Body weight (Body weight; [11]): 94.3%
Nadir % Starting Body weight (Body weight; [12]): 96.5%
Nadir % Starting Body weight (Body weight; [13]): 94.9%
Nadir % Starting Body weight (Body weight; [14]): 93.3%
Maximum body weight loss (Body weight; given as a single agent): < 2%
Nadir % Starting Body weight (Body weight; [15]): 100%
Enhancement of etoposide cytotoxicity (HCT116 cells): 2.3 ± 1.6 fold
Inhibition of IR-induced ATM activity [1]: > 50%
Increase in etopophos-induced tumour growth delay (HCT116-N7 xenografts; KU59403 25 mg/kg twice daily, HCT116-N7 xenografts): 3 fold
Enhancement of etopophos activity (HCT116-N7 xenografts; [16]): 300%
Etopophos-induced tumour growth delay (HCT116-N7 xenografts; [16]): 8.5 days
Inhibition of IR-induced ATM activity [2]: approximately 50%
Plasma concentration [3]: less than 0.1 μM
% survival, inhibitor alone (LoVo cells; LoVo cells, KU59403 1 μM alone, 16 hr): 88± 7%
Enhancement factor (LoVo cells; LoVo, camptothecin 10 nM): 7 and 6.9 ± 3.8
% Survival Cytotoxic + KU59403 (LoVo cells; LoVo, doxorubicin 10 nM + 1 μM KU59403, 16 hr): 16 ± 6.9 %
Enhancement factor (LoVo cells; LoVo, doxorubicin 10 nM): 3.2 ± 1
% Survival Cytotoxic + KU59403 (LoVo cells; LoVo, doxorubicin 100 nM + 1 μM KU59403, 16 hr): 0.35 ± 0.04 %
Enhancement factor (LoVo cells; LoVo, doxorubicin 100 nM): 6.1 ± 2.1
% Survival Cytotoxic + KU59403 (LoVo cells; LoVo, etoposide 100 nM + 1 μM KU59403, 16 hr): 18 ± 0.5 %
Enhancement factor (LoVo cells; LoVo, etoposide 100 nM): 3.3 ± 0.4
% Survival Cytotoxic + KU59403 (LoVo cells; LoVo, etoposide 1 μM + 1 μM KU59403, 16 hr): 1.1 ± 0.2 %
Enhancement factor (LoVo cells; LoVo, etoposide 1 μM): 3.8 ± 1.5
Concentration at which an effective chemo-sensitiser (human tumour cell lines): 1 µM
Delay (SW620 xenografts; [8]): 0.5 days
Time to RTV4 (SW620 xenografts; [8]): 7 days
Delay (SW620 xenografts; [9]): 5.5 days
Time to RTV4 (SW620 xenografts; [9]): 12 days
Increase in etopophos-induced tumour growth delay (SW620 xenografts; KU59403 25 mg/kg twice daily, SW620 xenografts): 3 fold
Delay (SW620 xenografts; [10]): 5.5 days
Enhancement (%) (SW620 xenografts; [10]): 38%
Time to RTV4 (SW620 xenografts; [10]): 12 days
Delay (SW620 xenografts; [11]): 3.5 days
Time to RTV4 (SW620 xenografts; [11]): 10 days
Delay (SW620 xenografts; [12]): 10 days
Enhancement (%) (SW620 xenografts; [12]): 150%
Time to RTV4 (SW620 xenografts; [12]): 16.5 days
Delay (SW620 xenografts; [13]): 8.5 days
Enhancement (%) (SW620 xenografts; [13]): 113 ^§ %
Time to RTV4 (SW620 xenografts; [13]): 15 days
Delay (SW620 xenografts; [14]): 11.5 days
Time to RTV4 (SW620 xenografts; [14]): 18 days
Enhancement (%) (SW620 xenografts; etopophos + KU59403 25 mg/kg 2× daily ×5, 25 mg/kg): 190 ^* %
Delay (SW620 xenografts; [15]): 19.5 days
Time to RTV4 (SW620 xenografts; [15]): 26 days
Enhancement (%) (SW620 xenografts; irinotecan + KU59403 25 mg/kg daily ×5, 25 mg/kg): 144% and 144 ^* %
Specificity for ATM over other members of the PI3K (PIKK) family tested (ATM [4]): at least 1000 fold
Inhibition of ATM activity [5]: > 50%
Enhancement of etoposide cytotoxicity (MDA-MB-231 cells): 3.8 ± 1.8 fold
Time plasma concentration maintained ([6]; 50 mg/kg i.p., SW620-bearing nude mice): at least 4 hours
Tumour concentration ([6]; 50 mg/kg i.p., SW620 xenograft, 4 hour time point): 1.9 µM
Plasma concentration ([6]; single dose 50 mg/kg i.p., SW620-bearing nude mice, 1 and 4 hours): 5 µM

O=c1cc(N2CCOCC2)oc2c(-c3ccccc3)cccc12 [LY294002]
IC50 (ATM [7]): > 100 µM
IC50 (ATR): 100 µM

COc1cc([C@@H]2c3cc4c(cc3[C@@H](O[C@@H]3O[C@@H]5CO[C@@H](C)O[C@H]5[C@H](O)[C@H]3O)[C@H]3COC(=O)[C@H]23)OCO4)cc(OC)c1OP(=O)(O)O [etopophos, Etoposide phosphate, reference compound]
Nadir % Starting Body weight (Body weight; [17]): 98.6%
Maximum body weight loss (Body weight; given as a single agent): < 2%
Median time to RTV4 (HCT116-N7 xenografts; etopophos 11.35 mg/kg i.p. daily for 5 days alone): 5.5 days
Delay (SW620 xenografts; [17]): 4 days
Time to RTV4 (SW620 xenografts; [17]): 10.5 days

CC[C@@]1(O)C(=O)OCc2c1cc1n(c2=O)Cc2cc3ccccc3nc2-1 [Camptothecin, camptothecin, reference compound]
% Survival Cytotoxic alone (SW620 cells; SW620, cytotoxic 10 nM, 16 hr): 2.4 ± 0.2%
% Survival Cytotoxic alone (LoVo cells; LoVo, cytotoxic 10 nM, 16 hr): 33 ± 7.9%
